A1 apoptosis 2 = A1 inhibitors via caspase activation, primary screen, cell-based, luminescence, HTS, two replicates; MEF A1-2A-BIM cells, caspase-Glo luminescence, 3 h; percent of clofoctol response, DMSO zero; caspase activation, % (test concentration not listed); 24,000 tested, under 10 active; AID 2465, 2010; in the data active = caspase activation above about 5.9%
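Material: mouse embryonic fibroblasts co-expressing A1 and BIM (A1-2A-BIM), primed for A1 dependence / Quantity: 2500 cells/well / Buffer or medium: RPMI-1640 growth medium with 10% FBS / Doses: 50 nL compound per well, pinned / Schedule: 3 h compound exposure at 37 °C / Signal: Caspase-Glo luminescence (DEVD substrate) / Measure: Caspase-3/7 activation, seen as rise in luminescence signal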
T cruzi intra = inhibitors of intracellular Trypanosoma cruzi, primary screen, cell-based, plate reader, single point, set 2 | intracellular Trypanosoma cruzi in host cells | activity score (inhibition), % at 5.01 µM | hit rate 4.9% among 22,000; in the data active = activity score above about 55%;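 also: parasites and compound incubated about four days before reading; 0% = median of neutral control wells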
INS-1E ATP HTS = protection of INS-1E cells from cytokine death, primary screen, ATP luminescence, single point; INS-1E cytokine-induced death, 48 h; normalised: neutral wells 0, positive control 100; protection from cytokine-induced ATP loss, % at 10 µM; hit rate 0.1% among 20,000;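 active = mean replicate protection from cytokine-induced ATP loss at least 50% and at least 75% of replicates each reaching 50%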
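Material: INS-1E rat cells; Quantity: 8000 cells/well; Buffer or medium: phenol-red-free RPMI with 5% fetal bovine serum; Probe or stimulus: cytokine cocktail of IFN-γ, TNF-α and IL-1β; Compound dosing: single test concentration per compound, delivered by pin transfer; Incubation: 48 h co-treatment, 10 min post-lysis read; Signal: CellTiter-Glo luminescence.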
Starred values were filed as active, the others as inactive. The entries come from a sample that favours hits as a whole.

C[C@@H]1CN([C@@H](C)CO)C(=O)c2cccc(NC(=O)c3nc4ccccc4s3)c2O[C@@H]1CN(C)S(=O)(=O)c1ccc(F)cc1 was read as A1 apoptosis 2 -1, T cruzi intra 35 and INS-1E ATP HTS -11.
`C[C@H]1CN([C@@H](C)CO)C(=O)c2cc(NS(=O)(=O)c3ccccc3)ccc2O[C@@H]1CN(C)Cc1ccc(-c2ccccc2)cc1` gave A1 apoptosis 2 0, T cruzi intra 67* and INS-1E ATP HTS -24.
C[C@H]1CN([C@@H](C)CO)C(=O)Cc2cc(NC(=O)Nc3ccc4c(c3)OCO4)ccc2O[C@@H]1CN(C)Cc1ccccc1 was read as T cruzi intra 5 and INS-1E ATP HTS 3.
For C[C@H]1CN([C@@H](C)CO)C(=O)Cc2cc(NS(=O)(=O)c3ccc(Cl)cc3)ccc2O[C@H]1CN(C)Cc1ccc(Cl)c(Cl)c1 the results were A1 apoptosis 2 -1, T cruzi intra 29 and INS-1E ATP HTS -25.
Screening C[C@@H]1CN([C@@H](C)CO)C(=O)c2cccc(NS(=O)(=O)c3ccc(Cl)cc3)c2O[C@H]1CN(C)Cc1ccc(C(=O)Nc2ccccc2N)cc1 returned A1 apoptosis 2 -1, T cruzi intra 56* and INS-1E ATP HTS -1.
C[C@@H]1CN([C@H](C)CO)C(=O)Cc2cc(NC(=O)Nc3ccc(F)cc3)ccc2O[C@@H]1CN(C)Cc1ccc(Cl)c(Cl)c1 was read as A1 apoptosis 2 0, T cruzi intra 68* and INS-1E ATP HTS -14.
C[C@H]1CN([C@@H](C)CO)C(=O)c2cccc(NC(=O)Nc3ccc(C(F)(F)F)cc3)c2O[C@@H]1CN(C)Cc1ccc(Cl)c(Cl)c1 was read as A1 apoptosis 2 0, T cruzi intra 77* and INS-1E ATP HTS -27.
COC(=O)CCCCCCC(=O)N/N=C/c1cc(OC)ccc1Br was read as T cruzi intra 12 and INS-1E ATP HTS 4.
COc1ccc(NC(=O)N(C)C[C@H]2Oc3c(NS(=O)(=O)c4ccc(F)cc4)cccc3C(=O)N([C@@H](C)CO)C[C@H]2C)cc1 was read as A1 apoptosis 2 -1, T cruzi intra 64* and INS-1E ATP HTS 1.
Screening C[C@@H]1CN([C@@H](C)CO)C(=O)c2cc(NC(=O)Cc3ccccc3)ccc2O[C@@H](C)CCCCO[C@@H]1CN(C)C(=O)Nc1cccc2ccccc12 returned A1 apoptosis 2 0.
C[C@H](CO)N1C[C@H](C)[C@@H](CN(C)Cc2ccc(C(=O)Nc3ccccc3N)cc2)Oc2ccc(NC(=O)Cn3cnnn3)cc2C1=O was read as T cruzi intra 69* and INS-1E ATP HTS -11.
COc1ccc(CN(C)C[C@@H]2Oc3ccc(NS(=O)(=O)c4cccs4)cc3C(=O)N([C@@H](C)CO)C[C@@H]2C)cc1 was read as A1 apoptosis 2 0, T cruzi intra 13 and INS-1E ATP HTS -7.
C[C@H](CO)N1C[C@H](C)[C@H](CN(C)Cc2ccncc2)Oc2c(NC(=O)c3nc4ccccc4s3)cccc2C1=O was read as T cruzi intra 11 and INS-1E ATP HTS 1.
`C[C@@H]1CN([C@H](C)CO)C(=O)Cc2cc(NS(=O)(=O)c3ccc(Cl)cc3)ccc2O[C@@H]1CN(C)S(=O)(=O)c1cccs1` gave T cruzi intra 74* and INS-1E ATP HTS -5.
Cc1ccc(S(=O)(=O)N[C@H](C(=O)NCCn2cc(CN3C(=O)COC[C@H]3c3ccccc3)nn2)C(C)C)cc1 was read as A1 apoptosis 2 1.
For COC(=O)CCCCCCC(=O)N/N=C/C[C@@H](C)CCC=C(C)C the results were A1 apoptosis 2 0, T cruzi intra 0 and INS-1E ATP HTS -9.
C[C@@H]1CN([C@H](C)CO)C(=O)c2cccc(NC(=O)c3ccncc3)c2O[C@@H]1CN(C)C(=O)Nc1ccccc1 was read as A1 apoptosis 2 1, T cruzi intra -22 and INS-1E ATP HTS 1.
`C[C@@H]1CN([C@@H](C)CO)C(=O)c2cccc(NC(=O)Nc3ccc4c(c3)OCO4)c2O[C@H]1CN(C)Cc1ccc(Oc2ccccc2)cc1` gave A1 apoptosis 2 -1, T cruzi intra 70* and INS-1E ATP HTS -49.
For C[C@@H]1CN([C@@H](C)CO)C(=O)c2cc(NS(=O)(=O)c3ccccc3)ccc2O[C@@H]1CN(C)Cc1ccc(-c2ccccc2)cc1 the results were T cruzi intra 27 and INS-1E ATP HTS -59.
Screening Cc1nnc(Sc2ccc(/C=N/NC(=O)CCCCCCC(=O)Nc3ccccc3O)o2)n1C returned T cruzi intra -3 and INS-1E ATP HTS 1.
C[C@@H]1CN([C@H](C)CO)C(=O)c2cccc(NC(=O)c3nc4ccccc4s3)c2O[C@@H]1CN(C)CC1CCCCC1 was read as T cruzi intra 13 and INS-1E ATP HTS -48.
`COC(=O)CCCCCCC(=O)N/N=C/c1ccc(O)c2ccccc12` gave A1 apoptosis 2 0, T cruzi intra -2 and INS-1E ATP HTS 18.
Screening COC(=O)CCCCCCC(=O)N/N=C/c1cccc2ccccc12 returned T cruzi intra 16 and INS-1E ATP HTS 6.
`C[C@@H]1CCCCO[C@@H](CN(C)C(=O)Nc2ccc(C(F)(F)F)cc2)[C@@H](C)CN([C@H](C)CO)C(=O)c2cc(NS(=O)(=O)c3cccs3)ccc2O1` gave A1 apoptosis 2 0, T cruzi intra 57* and INS-1E ATP HTS -13.
Screening Cc1ccc(S(=O)(=O)Nc2ccc3c(c2)CC(=O)N([C@H](C)CO)C[C@H](C)[C@H](CN(C)Cc2ccccc2)O3)cc1 returned A1 apoptosis 2 -1, T cruzi intra 41 and INS-1E ATP HTS -9.
O=C(N/N=C/c1cccnc1Cl)c1ccccn1 was read as A1 apoptosis 2 -7, T cruzi intra -8 and INS-1E ATP HTS 0.
O=C(N/N=C/c1cn(Cc2ccccc2)c2ccccc12)c1ccccn1 was read as A1 apoptosis 2 -3, T cruzi intra -12 and INS-1E ATP HTS -5.
For C[C@@H]1CN([C@H](C)CO)C(=O)c2cccc(NC(=O)Nc3ccc4c(c3)OCO4)c2O[C@H]1CN(C)Cc1ccc(Oc2ccccc2)cc1 the results were A1 apoptosis 2 -2, T cruzi intra 31 and INS-1E ATP HTS -10.
`C[C@H]1CN([C@@H](C)CO)C(=O)c2cccc(NC(=O)C3CC3)c2O[C@@H]1CN(C)Cc1ccc(Oc2ccccc2)cc1` gave T cruzi intra 68* and INS-1E ATP HTS -27.
C[C@H]1CN([C@@H](C)CO)C(=O)c2cccc(NC(=O)c3ccncc3)c2O[C@H]1CN(C)Cc1ccc(Cl)c(Cl)c1 was read as A1 apoptosis 2 0, T cruzi intra 86* and INS-1E ATP HTS -3.
For CNC[C@@H]1OCCCC[C@H](C)Oc2ccc(N(C)C)cc2C(=O)N([C@@H](C)CO)C[C@H]1C the results were A1 apoptosis 2 0.
For C[C@H]1CN([C@@H](C)CO)C(=O)Cc2cc(NS(=O)(=O)c3ccc(Cl)cc3)ccc2O[C@@H]1CN(C)Cc1ccc(C(F)(F)F)cc1 the results were T cruzi intra 72* and INS-1E ATP HTS 5.
